ChEMBL document CHEMBL4414623, “Rapid Metabolization of Protectin D1 by β-Oxidation of Its Polar Head Chain” (J Med Chem, 2019)
Activity calls are given as the source filed them. The rule behind the calls is not given here.

Legend:
[1] = Drug level in human HepG2 cells treated with 13 uM Protectin-D1 assessed as compound formation incubated for 4 hrs by RP-HPLC/MS analysis; format: ADME, cell-based; conditions: hepg2, 4 h
Outline: (§1)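 HepG2 cells were kept in serum-free medium and incubated for 4 h with 13 μM NPD1 (final) or ethanol vehicle. Media were extracted and run on RP-HPLC with a linear ion trap ESI-MS, using full scans at m/z 100-1000. Peaks present only in NPD1 incubates were located from single-ion chromatograms. MS/MS spectra were collected and compared with those of synthetic standards.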

[2] = Drug metabolism in human HepG2 cells assessed as parent compound remaining level at 13 uM after 24 hrs by LC-MS/MS analysis relative to control; format: ADME, cell-based; conditions: read-out: Stability
Outline: (§2)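 Medium was spiked with d4-LTB4 internal standard, SPE-extracted, and quantified by RP-HPLC coupled to triple quadrupole SRM. Amounts are given as nmol per mg cell protein (Bradford) or as % of NPD1 at T0.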

[3] = species on record: Homo sapiens; experiment: Inhibition of LTB4-induced chemotaxis in human polymorphonuclear leukocytes at 0.01 to 10 nM incubated for 90 mins by Diff-Quick staining based densitometric analysis; format: functional, cell-based
Outline: (§3)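 Human peripheral blood PMNL from healthy NSAID-free donors were isolated by Percoll and hypotonic lysis. Migration toward 10 nM LTB4 in RPMI/0.1% BSA was run in a 48-well microchamber with 5 μm polycarbonate filters, 2×10^6 cells/mL. Test agents at 0.01–10 nM or EtOH were added to both compartments. After 90 min at 37°C, migrated cells were stained and read by densitometry. Sextuplicates, 3–4 donors, normalized to negative controls.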

[4] = Drug metabolism in human HepG2 cells assessed as 3Z,6R,7E,9E,11Z,13S,15Z)-6,13-Dihydroxyoctadeca-3,7,9,11,15-pentaenoic Acid formation at 13 uM up to 24 hrs by LC-MS/MS analysis; format: ADME, cell-based; conditions: hepg2, 24 h; outline: as §2
[5] = Drug metabolism in human HepG2 cells assessed as 3Z,6R,7E,9E,11Z,13S,15Z)-6,13-Dihydroxyoctadeca-3,7,9,11,15-pentaenoic Acid formation at 13 uM after 30 mins by LC-MS/MS analysis; format: ADME, cell-based; conditions: hepg2, 0.5 h; outline: as §2
[6] = Drug excretion in healthy human urine assessed as 3Z,6R,7E,9E,11Z,13S,15Z)-6,13-Dihydroxyoctadeca-3,7,9,11,15-pentaenoic Acid formation by LC-MS/MS analysis; format: ADME, tissue-based; conditions: in vivo
[7] = Drug metabolism in human HepG2 cells assessed as 3Z,6R,7E,9E,11Z,13S,15Z)-6,13-Dihydroxyoctadeca-3,7,9,11,15-pentaenoic Acid formation at 13 uM incubated for 4 hrs by RP-HPLC/MS analysis; format: ADME, cell-based; conditions: hepg2, 4 h; outline: as §1
[8] = Drug metabolism in human HepG2 cells treated with 13 uM Protectin-D1 assessed as compound formation incubated for 4 hrs by tandem mass spectrometric analysis; format: ADME, cell-based; conditions: hepg2, 4 h; outline: as §1
[9] = Drug metabolism in human HepG2 cells assessed as Tmax for 3Z,6R,7E,9E,11Z,13S,15Z)-6,13-Dihydroxyoctadeca-3,7,9,11,15-pentaenoic Acid formation at 2.6 uM by LC-MS/MS analysis; format: ADME, cell-based; conditions: hepg2, 2.6 µM; outline: as §2
[10] = Half life in human HepG2 cells at 0.52 uM by LC-MS/MS analysis; format: ADME, cell-based; outline: as §2
[11] = Half life in human HepG2 cells at 13 uM by LC-MS/MS analysis; format: ADME, cell-based; outline: as §2
[12] = Drug metabolism in human HepG2 cells assessed as (5Z,8R,9E,11E,13Z,15S,17Z)-8,15-Dihydroxyicosa-5,9,11,13,17-pentaenoic Acid formation at 13 uM incubated for 4 hrs by RP-HPLC/MS analysis; format: ADME, cell-based; conditions: hepg2, 4 h; outline: as §1
[13] = Drug metabolism in human HepG2 cells assessed as (5Z,8R,9E,11E,13Z,15S,17Z)-8,15-Dihydroxyicosa-5,9,11,13,17-pentaenoic Acid formation at 13 uM incubated for 4 hrs by tandem mass spectrometric analysis; format: ADME, cell-based; conditions: hepg2, 4 h; outline: as §1
[14] = Drug metabolism in human HepG2 cells at 0.52 uM measured at 30 mins by LC-MS/MS analysis; format: ADME, cell-based; conditions: read-out: Drug metabolism; outline: as §2
[15] = Drug metabolism in human HepG2 cells assessed as Tmax for 3Z,6R,7E,9E,11Z,13S,15Z)-6,13-Dihydroxyoctadeca-3,7,9,11,15-pentaenoic Acid formation at 0.52 uM by LC-MS/MS analysis; format: ADME, cell-based; conditions: hepg2, 0.52 µM; outline: as §2
[16] = Drug metabolism in human HepG2 cells assessed as omega-hydroxylated dinor-NPD1 formation at 13 uM incubated for 4 hrs by RP-HPLC/MS analysis; format: ADME, cell-based; conditions: hepg2, 4 h; outline: as §1
[17] = Drug metabolism in human HepG2 cells assessed as (5Z,8R,9E,11E,13Z,15S,17Z)-8,15-Dihydroxyicosa-5,9,11,13,17-pentaenoic Acid formation at 13 uM after 24 hrs by LC-MS/MS analysis; format: ADME, cell-based; conditions: hepg2, 24 h; outline: as §2
[18] = Drug metabolism in human HepG2 cells assessed as (5Z,8R,9E,11E,13Z,15S,17Z)-8,15-Dihydroxyicosa-5,9,11,13,17-pentaenoic Acid formation at 13 uM up to 8 hrs by LC-MS/MS analysis; format: ADME, cell-based; conditions: hepg2, 8 h; outline: as §2
[19] = Drug metabolism in human HepG2 cells assessed as 3Z,6R,7E,9E,11Z,13S,15Z)-6,13-Dihydroxyoctadeca-3,7,9,11,15-pentaenoic Acid formation at 13 uM after 24 hrs by LC-MS/MS analysis; format: ADME, cell-based; conditions: hepg2, 24 h; outline: as §2
[20] = Drug excretion in healthy human urine assessed as (5Z,8R,9E,11E,13Z,15S,17Z)-8,15-Dihydroxyicosa-5,9,11,13,17-pentaenoic Acid formation by LC-MS/MS analysis; format: ADME, tissue-based; conditions: in vivo
[21] = Drug metabolism in human HepG2 cells assessed as 22-OH-NPD1 formation at 13 uM incubated for 4 hrs by tandem mass spectrometric analysis; format: ADME, cell-based; conditions: hepg2, 4 h; outline: as §1
[22] = Drug excretion in healthy human urine by LC-MS/MS analysis; format: ADME, tissue-based; conditions: in vivo
[23] = Drug metabolism in human HepG2 cells assessed as hexanor-NPD1 formation at 13 uM incubated for 4 hrs by RP-HPLC/MS analysis; format: ADME, cell-based; conditions: hepg2, 4 h; outline: as §1
[24] = Half life in human HepG2 cells at 2.6 uM by LC-MS/MS analysis; format: ADME, cell-based; outline: as §2
[25] = Drug metabolism in human HepG2 cells assessed as 22-OH-NPD1 formation at 13 uM incubated for 4 hrs by RP-HPLC/MS analysis; format: ADME, cell-based; conditions: hepg2, 4 h; outline: as §1
[26] = Drug metabolism in human HepG2 cells assessed as (5Z,8R,9E,11E,13Z,15S,17Z)-8,15-Dihydroxyicosa-5,9,11,13,17-pentaenoic Acid formation at 13 uM after 30 mins by LC-MS/MS analysis; format: ADME, cell-based; conditions: hepg2, 0.5 h; outline: as §2
[27] = Drug level in healthy human urine assessed as drug recovery at 50 ng measured up to 24 hrs at room temperature in presence of BHT by LC-MS/MS analysis; format: ADME, tissue-based; conditions: urine of healthy humans, read-out: Drug recovery
[28] = Drug metabolism in human HepG2 cells assessed as 3Z,6R,7E,9E,11Z,13S,15Z)-6,13-Dihydroxyoctadeca-3,7,9,11,15-pentaenoic Acid formation at 13 uM incubated for 4 hrs by tandem mass spectrometric analysis; format: ADME, cell-based; conditions: hepg2, 4 h; outline: as §1
[29] = species on record: Homo sapiens; experiment: Inhibition of LTB4-induced chemotaxis in human polymorphonuclear leukocytes incubated for 90 mins by Diff-Quick staining based densitometric analysis; format: functional, cell-based; outline: as §3
[30] = Stability in human HepG2 cells at 0.52 uM up to 4 hrs by LC-MS/MS analysis; format: ADME, cell-based; conditions: hepg2, 4 h
Outline: (§4)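 HepG2 cells in serum-free medium were incubated with 2.6 or 0.52 μM final NPD1 or LTE4. Medium was collected at 30 min, 1 h and 4 h, spiked with d4-LTB4 and d5-LTE4, SPE-extracted and quantified by LC-MS/MS SRM. Results are expressed as % of the amount measured at T0.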

[31] = Stability in human HepG2 cells at 2.6 uM up to 4 hrs by LC-MS/MS analysis; format: ADME, cell-based; conditions: hepg2, 4 h; outline: as §4
[32] = tested on: Mus musculus; experiment: Antiinflammatory activity in FVB mouse model of acute pulmonary inflammation assessed as reduction in number of infiltrating neutrophils in BAL fluid at 10 ng administered intratracheally with lipopolysaccharide measured at 24 hrs by FACS analysis; format: functional
Outline: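 Female FVB mice, 7–8 weeks old, acclimated at least 5 days. Intratracheal challenge with 50 μL LPS (250 μg/mL in PBS) containing 10 ng test agent or vehicle (EtOH, 2% final). Controls received PBS with 2% EtOH. BAL collected 24 h later (three 0.6 ml PBS washes). Neutrophils counted by FACS as CD45+ F4/80− Ly6G^hi CD11b^hi, absolute numbers from counting tubes; mean ± SEM, n=3.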

Structure (SMILES): CC/C=C\C[C@H](O)\C=C/C=C/C=C/[C@H](O)C/C=C\CCCC(=O)O
- Drug uptake [1]: Active
- remaining at 24 h, 13 µM [2]: < 0.1%
- inhibition [3]: inactive
- Drug metabolism [4]: Metabolite_Detected

Structure (SMILES): CC/C=C\C[C@H](O)\C=C/C=C/C=C/[C@H](O)C/C=C\C/C=C\CCC(=O)O
- Drug metabolism [5]: Metabolite_Detected
- Drug excretion [6]: Metabolite_Notdetected
- Drug metabolism [7]: Metabolite_Detected
- Drug uptake [8]: Active
- Tmax [9]: 4 h
- half-life at 0.52 µM [10]: 0.5 h
- remaining at 24 h, 13 µM [2]: 0%
- half-life at 13 µM [11]: > 4 h
- Drug metabolism [12]: Metabolite_Detected
- Drug metabolism [13]: Metabolite_Detected
- metabolised at 0.5 h, 0.52 µM [14]: > 50%
- Tmax [15]: 4 h
- Drug metabolism [16]: Metabolite_Detected
- Drug metabolism [17]: Metabolite_Notdetected
- Drug metabolism [18]: Metabolite_Detected
- Drug metabolism [19]: Metabolite_Detected
- Drug excretion [20]: Metabolite_Notdetected
- Drug metabolism [21]: Metabolite_Detected
- Drug excretion [22]: Metabolite_Notdetected
- Drug metabolism [23]: Metabolite_Detected
- half-life at 2.6 µM [24]: 1 h
- Drug metabolism [25]: Metabolite_Detected
- Drug metabolism [26]: Metabolite_Detected
- remaining at 24 h, 50 ng [27]: 106%
- Drug metabolism [28]: Metabolite_Detected
- inhibition [29]: Dose-dependent effect

Structure (SMILES): CCCCC/C=C\C\C=C/C=C/C=C/[C@@H](SC[C@H](N)C(=O)O)[C@@H](O)CCCC(=O)O [LEUKOTRIEN E4]
- Stability [30]: Stable
- Stability [31]: Stable
- Drug excretion [22]: Metabolite_Detected

Structure (SMILES): O=C(O)CC/C=C\C/C=C\C[C@@H](O)/C=C/C=C/C=C\[C@@H](O)C/C=C\CCO
- Drug uptake [1]: Active

Structure (SMILES): CC/C=C\C[C@H](O)\C=C/C=C/C=C/[C@H](O)C/C=C\CC(=O)O
- Drug uptake [1]: Active
- inhibition [3]: Active
- inhibition (INH) [32]: 20%
